Results taken from publication PMC6796967 (Journal of Medicinal Chemistry, 2018).
Residues, ends and D or L forms follow the SMILES beside them.

System: human primary fibroblasts
Experiment: WST-1 cell viability assay in fibroblasts
Type: cell-based
Conditions: 0.1–20 μM, 24 h treatment; highest concentration
Procedure, shortened: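 Primary human fibroblasts (GM04390) grown in high-glucose DMEM with 10% heat-inactivated FBS and antibiotics at 3% O2, 5% CO2, 37 °C. Seeded at 100 000 cells/mL, switched to Optimem after 24 h, then given 0.1–20 μM test compound or DMSO at 48 h. After about 24 h, incubated 4 h with 10% WST-1 reagent; absorbance read at 450 nm.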

C[C@H](NC(=O)[C@H](Cc1ccc(O)cc1)NC(=O)[C@H](Cc1ccc(O)cc1)NC(=O)[C@@H]1CCCN1C(=O)[C@@H]1CCCN1C(=O)[C@@H]1CCCN1C(=O)[C@@H]1CCCN1C(=O)[C@H](CCCNC(=N)N)NC(=O)[C@H](CCCNC(=N)N)NC(=O)[C@@H](N)CCCNC(=N)N)C(=O)O [Compound 2, RRR-PPPP-YYA-OH] (H-RRRPPPPYYA-OH)
cytotoxic effects (cell viability, WST-1): did not exert any cytotoxic effects
